From PubChem BioAssay come the findings set out here.

The source made the active and inactive calls.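 How the source made its calls, unless noted: active means viability at or below 30% in both replicate assays; inconclusive means viability at or below 30% in just one of the two assays; inactive means the rest.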

Assay [1] in a line: reduced viability of SK-BR-3 breast cancer cells – cell-based, 24 h, human, pilot screen (AID 572;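 active means viability at or below 10% of carrier control in both of two separate runs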;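 further: compound exposure lasted between 18 and 24 h rather than exactly 24 h; 100% = carrier-treated control wells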). To be noted: SK-BR-3 viability, CellTiter-Glo luminescence, at 10 µM, stronger effect = lower value. (ATP-based viability assays read luminescence as a measure of living cells.)
Assay [2] in a line: HUVEC growth inhibition – cell-based, human, primary screen (AID 575).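 Further: 100% = median of untreated cell wells with 0.1% DMSO on each plate.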 The settings on record: HUVEC proliferation, CellTiter-Glo luminescence, 72 h; at 10 µM; stronger effect = lower value. In a few lines: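 Test system: HUVEC primary cells. Quantity: 1250 endothelial cells in each well. Dosing: single-point 10 µM, DMSO 0.1% final. Incubation: 72 h treatment at 37 °C. Measured by: CTG luminescence. Control set: DMSO cell controls and MePR drug controls. Plate: collagen-coated 384-well format.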

Assay [3] in a line: H69AR cell proliferation blockers – human, duplicate replicates, primary screen (AID 580;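 active means viability at or under a set limit in both replicates, limit being median viability minus 3 SD, cut at about 48% in these data, passing the limit was not always enough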;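 further: 100% = mean luminescence of untreated wells and 0% = no signal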). To be noted: H69AR lung tumor cells viability, ATP luminescence, 72 h; at 10 µM; stronger effect = lower value.
A short description of assay [4]: MRP1 drug-resistance reversers in H69AR cells – cell-based, doxorubicin co-treatment, pilot screen (AID 601;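 active means viability loss from added drug above about 55%, and viability with drug at most 40%, in both replicates, limit read from the data, passing the limit was not always enough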). The settings on record: CellTiter-Glo, 72 h, at 10 µM; for differential viability (reversal): stronger effect = higher value.
Assay [5] in a line: yeast transport mutant growth inhibition pilot in 384-well plates, post-Golgi transport modulator project (AID 636; in the data active means inhibition above about 31%). The settings on record: absorbance 615 nm, about 18 h, stronger effect = higher value.
The nature of assay [6]: growth suppression of yeast trafficking mutant, preliminary HTS, modulators of trafficking downstream of Golgi apparatus project, 1536-format plate, OD 615 nm (AID 637; in the data active means inhibition above about 30%). The settings on record: yeast transport mutant growth, absorbance 615 nm, 18 h; stronger effect = higher value.
Setting [7] is: H69AR cells + 2 uM doxorubicin, measured here: viability with 2 uM doxorubicin, stronger effect = lower value.
Where [8] appears, read: H69AR cells, compound alone cytotoxicity.

Consider `Cc1ccc(C)c(CSc2nnc(CCN)o2)c1`, for which the viability is 101% (inactive) in assay [1]; 41.5% (inactive) in assay [2]; 71.2% (inactive) in assay [3]; 91.8% in assay [4] (setting [7]); 71.2% in assay [4] (setting [8]). Further, the differential viability (reversal) in assay [4] (H69AR cells + 2 uM doxorubicin) is -20.6% (inactive). The inhibition is -7.67% (inactive) in assay [5] and 5.45% (inactive) in assay [6].
As for `Cc1ccc(OCCN2CCN(C(=O)CCC(=O)Nc3nnc(C)s3)CC2)cc1`, the viability in assay [1] is 88% (inactive); in assay [2], 118% (inactive); in assay [3], 88.6% (inactive); in assay [4] (setting [7]), 91.8%; in assay [4] (setting [8]), 88.6%. Moreover, in assay [4] (H69AR cells + 2 uM doxorubicin), the differential viability (reversal) was -3.2% (inactive). The inhibition is -7.03% (inactive) in assay [5] and 2.91% (inactive) in assay [6].
Take `CCc1ccccc1NC(=O)CSC1=C(C#N)C(c2ccc(O)c(OC)c2)C2=C(CCCC2=O)N1` (stereo not drawn): the viability was 112% (inactive) in assay [1]; 105% (inactive) in assay [2]; 47.9% (active) in assay [3]; 78.1% in assay [4] (setting [7]); 47.9% in assay [4] (setting [8]). Moreover, in assay [4] (H69AR cells + 2 uM doxorubicin), the differential viability (reversal) is -30.2% (inactive). Besides, the figures for the inhibition in assay [5] and in assay [6] were -8.08% (inactive) and 5.65% (inactive), respectively.
On to `O=C(Nc1cnn(Cc2ccc(F)cc2)c1)c1cnccn1`, for which the viability in assay [1] is 117% (inactive); in assay [2], 85.2% (inactive); in assay [3] it was 98.8% (inactive); in assay [4] (setting [7]) it was 97.1%; in assay [4] (setting [8]), 98.8%. In addition, the differential viability (reversal) in assay [4] (H69AR cells + 2 uM doxorubicin) was 1.69% (inactive). The inhibition in assay [5] was -2.34% (inactive); in assay [6] it was 3.93% (inactive).
In the case of `NC(=O)c1c(NC(=O)Cc2cccs2)sc2c1CCC2`, the viability in assay [1] was 103% (inactive); in assay [2], 97.3% (inactive); in assay [3], 94.3% (inactive); in assay [4] (setting [7]), 91.3%; in assay [4] (setting [8]), 94.3%. For the same compound, the differential viability (reversal) in assay [4] (H69AR cells + 2 uM doxorubicin) is 3.05% (inactive). Also, the figures for the inhibition in assay [5] and in assay [6] were -0.27% (inactive) and -6.94% (inactive), respectively.
Regarding `Cc1ccc2nc(C(F)(F)F)c(C#N)c(N)c2c1`, the viability in assay [1] was 50% (inactive); in assay [2], 78.9% (inactive); in assay [3], 71.3% (inactive); in assay [4] (setting [7]), 115%; in assay [4] (setting [8]), 71.3%. The differential viability (reversal) in assay [4] (H69AR cells + 2 uM doxorubicin) is -43.8% (inactive). For the same compound, the inhibition in assay [5] was -4.38% (inactive); in assay [6], 6.55% (inactive).
Regarding `O=C(Cn1c(=O)n(CC2CCCO2)c(=O)c2ccccc21)c1ccccc1` (stereo not drawn), the viability in assay [1] is 121% (inactive); in assay [2], 79.1% (inactive); in assay [3] it was 81.5% (inactive); in assay [4] (setting [7]), 89%; in assay [4] (setting [8]), 81.5%. In assay [4] (H69AR cells + 2 uM doxorubicin), the differential viability (reversal) was -7.53% (inactive). Besides, the inhibition was -1.17% (inactive) in assay [5] and 6.39% (inactive) in assay [6].
On to `COc1ccccc1OCc1nc2ccccc2[nH]1`, for which the viability in assay [1] was 69% (inactive); in assay [2] it was 88.5% (inactive); in assay [3], 99.3% (inactive); in assay [4] (setting [7]) it was 104%; in assay [4] (setting [8]), 99.3%. In assay [4] (H69AR cells + 2 uM doxorubicin), the differential viability (reversal) is -5.04% (inactive). Moreover, the inhibition in assay [5] was -6.16% (inactive); in assay [6], -0.55% (inactive).
`Nc1nc2ccc(OC(F)(F)F)cc2s1`: the viability in assay [1] was 88% (inactive); in assay [2], 76.5% (inactive); in assay [3] it was 71.9% (inactive); in assay [4] (setting [7]), 91.6%; in assay [4] (setting [8]) it was 71.9%. The differential viability (reversal) in assay [4] (H69AR cells + 2 uM doxorubicin) was -19.7% (inactive). Besides, the inhibition in assay [5] was -0.13% (inactive); in assay [6] it was 0.33% (inactive).
Consider `COc1ccc(S(=O)(=O)NCCCN2CCOCC2)c2ccccc12`, for which the viability in assay [1] was 102% (inactive); in assay [2], 101% (inactive); in assay [3], 86.8% (inactive); in assay [4] (setting [7]), 81.1%; in assay [4] (setting [8]), 86.8%. The differential viability (reversal) in assay [4] (H69AR cells + 2 uM doxorubicin) is 5.68% (inactive). The inhibition is -6.53% (inactive) in assay [5] and -0.18% (inactive) in assay [6].
On to `CCCn1nnc(NCc2ccc(OCc3cccs3)c(OC)c2)n1`, for which the viability is 88% (inactive) in assay [1]; 106% (inactive) in assay [2]; 96.5% (inactive) in assay [3]; 95.5% in assay [4] (setting [7]); 96.5% in assay [4] (setting [8]). Moreover, the differential viability (reversal) in assay [4] (H69AR cells + 2 uM doxorubicin) is 1.02% (inactive). The inhibition in assay [5] was -6.44% (inactive); in assay [6], 2.36% (inactive).

What is called viability is a read-out of living cells in per cent, often relative to untreated cells. By inhibition is commonly meant the drop in the measured response relative to a control, in per cent.
